# Activity calls are given as the source filed them. No cut-off for these calls is given here. *1 amine or outer side, *2 acyl side, *3 side chain or, on linkers, in order; H or OH if unused. Where a SMILES comes first, the peptide text is derived from it. [ ]: non-standard residue; d: D form. The star is where a group is joined. Emetine(N2') = CC[C@H]1CN2CCc3cc(OC)c(OC)cc3[C@@H]2C[C@@H]1C[C@@H]1c2cc(OC)c(OC)cc2CCN1*; PABC = O=C(OCc1ccc(N[*:1])cc1)[*:2]
# Experiments:
# LNCaP = test: Antiproliferative activity against human LNCAP cells expressing PSA at 10000 nM after 3 days by MTT assay; format: functional, cell-based
# Procedure, shortened: (§1)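 LNCaP seeded at 5 × 10^3 cells/well; PC3, CWR22Rv1 and MDA-MB-231 at 2.5 × 10^3. The first three were grown in RPMI and MDA-MB-231 in DMEM, each with 10% FBS. After 24 h attachment, cells got final 10, 50, 100, 1000 or 10,000 nM (0.1% DMSO) in eight replicates. Viable cells by MTT on day 0, 3 and 5, A570 corrected at 650 nm. Experiments run at least twice.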
# PC-3 = test: Antiproliferative activity against human PC3 cells at 10000 nM after 3 days by MTT assay; format: functional, cell-based; procedure, shortened: as §1
# [1] = Toxicity in iv dosed Balb/C mouse; format: organism-based; conditions: in vivo
# Procedure, shortened: (§2)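 Male Balb/c mice, eight weeks old, about 25 g. Single IV bolus of 200 μL, doses ranging from 8 to 100 mg/kg, in 1% DMSO/saline or 10% cremophor/saline; vehicle-only controls. Each dose tested in triplicate. Mice watched for convulsions, death and behaviour after injection to set the maximum tolerated dose.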
# Mus musculus [2] = test: Toxicity in Balb/C mouse assessed as change in behavior at >100 mg/kg, iv; format: organism-based; conditions: in vivo; procedure, shortened: as §2
# Mus musculus [3] = test: Toxicity in Balb/C mouse assessed as mortality at >100 mg/kg, iv; format: organism-based; conditions: in vivo; procedure, shortened: as §2
# Mus musculus [4] = test: Toxicity in Balb/C mouse assessed death at >32 mg/kg, iv; format: organism-based; conditions: in vivo
# Mus musculus [5] = test: Toxicity in Balb/C mouse assessed as convulsion at 33 mg/kg, iv measured at 1 min post dose; format: organism-based; conditions: in vivo; procedure, shortened: as §2
# Mus musculus [6] = test: Toxicity in Balb/C mouse assessed as death at 33 mg/kg, iv measured at 1 min post dose; format: organism-based; conditions: in vivo; procedure, shortened: as §2
# Mus musculus [7] = test: Toxicity in Balb/C mouse assessed as death at >25 mg/kg, iv up to 1 min; format: organism-based; conditions: in vivo; procedure, shortened: as §2
# Mus musculus [8] = test: Toxicity in Balb/C mouse assessed as convulsion at >25 mg/kg, iv up to 1 min; format: organism-based; conditions: in vivo; procedure, shortened: as §2
# Mus musculus [9] = test: Toxicity in Balb/C mouse at >100 mg/kg, iv; format: organism-based; conditions: in vivo; procedure, shortened: as §2
Structure (SMILES),MTD [1] [mg/kg],Activity (Mus musculus [2]),Activity (Mus musculus [3]),other results
CC[C@@H]1C[C@@H](C[C@@H]2c3cc(OC)c(OC)cc3CCN2C(=O)OCc2ccc(NC(=O)[C@H](CC(C)C)NC(=O)[C@H](CO)NC(C)=O)cc2)[C@H]2c3cc(OC)c(OC)cc3CCN2C1,–,–,–,Activity (LNCaP): Active; Activity (PC-3): Active
CC[C@H]1CN2CCc3cc(OC)c(OC)cc3[C@@H]2C[C@@H]1C[C@@H]1c2cc(OC)c(OC)cc2CCN1C(=S)[S-].[Na+],> 100,Non-Toxic,Non-Toxic,–
CC[C@H]1CN2CCc3cc(OC)c(OC)cc3[C@@H]2C[C@@H]1C[C@@H]1c2cc(OC)c(OC)cc2CCN1C(=O)OCc1ccc(NC(=O)[C@@H]2CCCN2C(=O)[C@H](C)N)cc1,32,–,–,Activity (Mus musculus [4]): Toxic
CC[C@H]1CN2CCc3cc(OC)c(OC)cc3[C@@H]2C[C@@H]1C[C@@H]1c2cc(OC)c(OC)cc2CCN1C(=O)/C=C(/C)C(=O)O,> 100,Non-Toxic,Non-Toxic,–
CC[C@H]1CN2CCc3cc(OC)c(OC)cc3[C@@H]2C[C@@H]1C[C@@H]1c2cc(OC)c(OC)cc2CCN1C(=O)/C=C(/CC(=O)O)C(=O)O,> 100,Non-Toxic,Non-Toxic,–
CC[C@H]1CN2CCc3cc(OC)c(OC)cc3[C@@H]2C[C@@H]1C[C@@H]1c2cc(OC)c(OC)cc2CCN1C(=O)OCc1ccc(NC(=O)[C@@H]2CCCN2C(=O)[C@H](C)NC(=O)[C@@H]2CCCN2C(=O)[C@H](C)NC(C)=O)cc1 (Ac-APAP[PABC]-{Emetine(N2')}),–,–,–,Activity (Mus musculus [5]): Toxic; Activity (Mus musculus [6]): Toxic
CC[C@H]1CN2CCc3cc(OC)c(OC)cc3[C@@H]2C[C@@H]1C[C@@H]1c2cc(OC)c(OC)cc2CCN1C(=O)OCc1ccc(NC(=O)[C@@H]2CCCN2C(=O)[C@H](C)NC(=O)[C@@H]2CCCN2C(=O)CNC(=O)[C@H](C)NC(=O)[C@@H]2CCCN2C(=O)CNC(=O)[C@H](CO)NC(=O)[C@H](C)NC(C)=O)cc1 (Ac-ASGPAGPAP[PABC]-{Emetine(N2')}),25,–,–,Activity (Mus musculus [7]): Toxic; Activity (Mus musculus [8]): Toxic
CC[C@H]1CN2CCc3cc(OC)c(OC)cc3[C@@H]2C[C@@H]1C[C@@H]1c2cc(OC)c(OC)cc2CCN1C(=O)OCc1ccc([N+](=O)[O-])cc1,> 64,Non-Toxic,Non-Toxic,Activity (Mus musculus [9]): Non-Toxic
